Data published in ChEMBL document CHEMBL3865794, “Novel securinine derivatives as topoisomerase I based antitumor agents” (Eur J Med Chem, 2016).

What was measured:
Assay type in all cases: functional, cell-based
[1] = Growth inhibition of human A549 cells after 72 hrs by MTT assay
Outline: (§1)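 Cells seeded at 5 × 10³ per well and incubated overnight in medium with 10% FBS. Medium then replaced with fresh medium containing compound at […] for 72 h. MTT (5 mg/mL stock, 20 µL per well) added for 4 h at 37 °C, formazan dissolved in DMSO, absorbance read at 570 nm. Each dose run in parallel triplicate. IC50 taken from mean absorbance versus concentration curves.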

[2] = Growth inhibition of human HeLa cells after 72 hrs by MTT assay; outline: as §1
[3] = Growth inhibition of human SH-SY5Y cells after 72 hrs by MTT assay; outline: as §1
[4] = Growth inhibition of human HepG2 cells after 72 hrs by MTT assay; outline: as §1

Row | Compound | IC50 ([1]; a549) | IC50 ([2]; hela) | IC50 ([3]; sh-sy5y) | IC50 ([1]; Homo sapiens, A549, 72 h) | IC50 ([2]; Homo sapiens, HeLa, 72 h) | IC50 ([4]; Homo sapiens, HepG2, 72 h) | IC50 ([3]; Homo sapiens, SH-SY5Y, 72 h) | IC50 ([4]; hepg2)
1 | O=C1O[C@@]23C[C@@H](C=CC2=C1C(O)c1ccc(Br)cc1)N1CCCC[C@@H]13 (stereo in doubt; 4a-4-a) | 6.24 µM | 12.8 µM | 22.4 µM | – | – | – | – | –
2 | O=C1O[C@@]23C[C@@H](C=CC2=C1C(O)c1ccc(F)cc1)N1CCCC[C@@H]13 (stereo in doubt; 4a-2) | – | – | – | 5.01 µM | 12.8 µM | 10.1 µM | 19.8 µM | –
3 | O=C1O[C@@]23C[C@@H](C=CC2=C1C(O)c1ccc(F)cc1)N1CCCC[C@@H]13 (stereo in doubt; 4a-2-a) | 4.95 µM | 12.8 µM | 19.1 µM | – | – | – | – | 10 µM
4 | N#Cc1ccc(C(O)C2=C3C=C[C@@H]4C[C@@]3(OC2=O)[C@H]2CCCCN42)cc1 (stereo in doubt; 4a-5-a) | 6.2 µM | 13.1 µM | 18.9 µM | – | – | – | – | 14.1 µM
5 | O=C1O[C@@]23C[C@@H](C=CC2=C1C(O)c1ccc(C(F)(F)F)cc1)N1CCCC[C@@H]13 (stereo in doubt; 4a-6-a) | 2.78 µM | 8.8 µM | 8.27 µM | – | – | – | – | 2.23 µM
6 | O=C1O[C@@]23C[C@@H](C=CC2=C1C(O)c1ccc(Cl)cc1)N1CCCC[C@@H]13 (stereo in doubt; 4a-3-b) | 6.2 µM | 12.5 µM | 19.9 µM | – | – | – | – | –
7 | O=C1O[C@@]23C[C@@H](C=CC2=C1C(O)c1ccc(Cl)cc1)N1CCCC[C@@H]13 (stereo in doubt; 4a-3) | – | – | – | 6.21 µM | 13 µM | 13 µM | 20 µM | –
8 | O=C1O[C@@]23C[C@@H](C=CC2=C1C(O)c1ccc(C(F)(F)F)cc1)N1CCCC[C@@H]13 (stereo in doubt; 4a-6-b) | 3.01 µM | 9.08 µM | 8.62 µM | – | – | – | – | 2.57 µM
9 | O=C1O[C@@]23C[C@@H](C=CC2=C1C(O)c1ccc(Br)cc1)N1CCCC[C@@H]13 (stereo in doubt; 4a-4) | – | – | – | 6.32 µM | 12.8 µM | 14.1 µM | 22.3 µM | –
10 | N#Cc1ccc(C(O)C2=C3C=C[C@@H]4C[C@@]3(OC2=O)[C@H]2CCCCN42)cc1 (stereo in doubt; 4a-5-b) | – | 12.1 µM | 18.9 µM | – | – | – | – | 14.1 µM
11 | O=C1O[C@@]23C[C@@H](C=CC2=C1C(O)c1ccc(Cl)cc1)N1CCCC[C@@H]13 (stereo in doubt; 4a-3-a) | 6.18 µM | 12.5 µM | 20.1 µM | – | – | – | – | 13.1 µM
12 | O=C1O[C@@]23C[C@@H](C=CC2=C1C(O)c1ccc(F)cc1)N1CCCC[C@@H]13 (stereo in doubt; 4a-2-b) | 5.09 µM | 12.7 µM | 19 µM | – | – | – | – | 10.1 µM
13 | N#Cc1ccc(C(O)C2=C3C=C[C@@H]4C[C@@]3(OC2=O)[C@H]2CCCCN42)cc1 (stereo in doubt; 4a-5) | – | – | – | 6.22 µM | 13 µM | 14.2 µM | 18.9 µM | –
14 | O=C1O[C@@]23C[C@@H](C=CC2=C1C(O)c1ccc(Br)cc1)N1CCCC[C@@H]13 (stereo in doubt; 4a-4-b) | 6.3 µM | – | 22.3 µM | – | – | – | – | 14.1 µM
